Assay outcomes as filed in PubChem.
KCC2 mod – modulators of human KCC2 chloride dependent transport; Q9H2X9; KCC2 cells, thallium flux FluoZin-2 fluorescence; B-score of Tl+ flux slope (higher = more flux/activation; lower = inhibition) at 10 µM; 190,000 tested, 2.2% active; AID 1456;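 active = thallium flux slope and its plate-corrected score both differing from the plate sample mean at a set confidence after two filtering rounds, in either direction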;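 also: slope of fluorescence scaled to starting intensity during 10 to 20 s after thallium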
Rad51 HR inh – blocks human Rad51 in homologous recombination. hRad51 DNA strand exchange, fluorescence dequenching. 200,000 tested, 0.085% active. inhibition, % at 10 µM;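 active = inhibition above 40% at the single screening dose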
Target sequence (Q06609 whole entry, looked up): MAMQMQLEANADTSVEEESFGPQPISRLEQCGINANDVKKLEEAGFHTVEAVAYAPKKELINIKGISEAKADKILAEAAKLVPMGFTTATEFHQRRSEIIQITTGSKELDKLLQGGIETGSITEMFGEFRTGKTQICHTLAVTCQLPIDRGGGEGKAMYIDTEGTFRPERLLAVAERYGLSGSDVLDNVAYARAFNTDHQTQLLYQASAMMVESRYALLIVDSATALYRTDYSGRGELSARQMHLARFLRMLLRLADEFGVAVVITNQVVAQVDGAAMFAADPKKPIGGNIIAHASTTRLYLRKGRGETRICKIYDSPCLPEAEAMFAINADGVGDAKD
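Material: hRad51 filaments on single-stranded DNA; Reagent: Donor/quencher-labelled 47-bp dsDNA substrate; Compound: 10 µM final, single point; Schedule: 37 °C 15-min filament assembly, 30-min compound preincubation, 15-min exchange; Technique: FRET fluorescence, excitation 485 nm, emission 520 nm; Benchmarks: control wells and blank wells on each plate.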
CHT PAM – human CHT allosteric activation. Q9GZV3. CHT-expressing cells, membrane potential dye, choline EC20; hits give high values; LV-AA mutant CHT in HEK293 cells. B-score at 10 µM. 310,000 tested, 0.49% active. AID 488977;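 active = initial fluorescence not abnormally high and integrated response B-score, plate-corrected, over 3 SD above library mean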
CHT inh – inhibitors of human choline transporter CHT; AID 488975; B-score at 10 µM; CHT-expressing cells, membrane potential dye, choline response; hits give low values; 310,000 tested, 0.86% active; Q9GZV3;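 active = B-score over 3 SD under the library average, and starting fluorescence ratio not unusually high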;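 also: choline stimulus applied at its EC90 after an EC20 pre-addition; B-score computed on integrated fluorescence ratio after choline addition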
KCC2 sec1 – KCC2 (human) modulation, secondary assay. shares compounds with KCC2 mod. HEK293-KCC2, thallium flux, FluoZin2 fluorescence; hits give high values. normalised thallium flux (F/F0 slope) at 10 µM. 3,700 tested, 15% active. AID 1713;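 active = thallium flux slope above the same plate's solvent-only control mean plus 3 SD; inconclusive = the two replicate wells disagree; inactive = no significant difference from solvent-only control wells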
KCC2 bumet counter – thallium flux persisting under bumetanide in KCC2 cells, counter-screen secondary assay; normalized thallium flux at 10 µM; HEK293-KCC2 + bumetanide/ouabain, thallium flux FluoZin2; hits give high values; shares compounds with KCC2 mod; 3,700 tested, 49% active;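 active = thallium entry rate above the same plate's blocked-transporter control wells by more than 3 SD; inconclusive = the two repeat wells disagree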;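 also: raw slope of fluorescence over initial fluorescence between 10 and 20 s after thallium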
KCC2 sec2 – confirmation of human KCC2 transport modulators. shares compounds with KCC2 mod. HEK293-KCC2, thallium flux FluoZin2 fluorescence; actives lie on both sides; F/F0 rise rate, 10–20 s post-thallium. normalized thallium flux at 10 µM. 3,700 tested, 23% active;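 active = thallium flux slope more than 3 SD above or below the plate's solvent-only control mean, mostly below; inconclusive = the two repeat wells disagreed; inactive = no significant shift from solvent-only controls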
HEK293 Tl flux – parental HEK flux effect, counter-screen; thallium flux rate (normalised fluorescence) at 10 µM; shares compounds with KCC2 mod; 3,700 tested, 46% active; AID 1716; HEK293 parental cells, thallium flux FluoZin2, ouabain; baseline-ratio fluorescence slope, 10–20 s after thallium;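 active = thallium flux rate significantly above the same plate's solvent-only control wells, beyond their mean plus 3 SD; inconclusive = the two replicate wells gave conflicting results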
KCC2 ouabain – modulates human KCC2 on retest with ouabain | shares compounds with KCC2 mod | HEK293-KCC2, thallium flux FluoZin2 fluorescence; bidirectional: low = inhibitor, high = activator | raw Tl+ flux slope (below DMSO = inhibition, above = activation) at 10 µM | 3,700 tested, 48% active | AID 1717;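 active = thallium flux slope beyond 3 SD from same-plate DMSO control mean in most replicates, usually higher, sometimes lower; inconclusive = repeat tests gave conflicting results; inactive = no significant difference from controls in most replicates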;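 also: slope of initial-normalized fluorescence between seconds 10 and 20 after thallium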
HEK counter2 – acts in parental HEK cells, second KCC2 counter-screen. HEK293 parental, thallium flux FluoZin-2 fluorescence slope. shares compounds with KCC2 mod. 3,700 tested, 33% active. thallium flux slope at 10 µM. AID 1718;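 active = thallium flux slope above the same plate's solvent-control mean plus 3 SD in both duplicate wells; inconclusive = duplicate wells that disagreed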;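 also: run without ouabain in cells lacking the KCC2 cotransporter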
Each line names hits and unclear results; the compound was inactive in the other large screens (follow-up assays come after a bar, where shown). Shown are actives, neighbours in structure and some others; about 2.6% of the full set was active somewhere.

Cc1onc(-c2ccccc2Cl)c1C(=O)NCCN1Cc2ccccc2C1=O	none (no result: KCC2 mod) | KCC2 sec1 inactive | KCC2 bumet counter inactive | KCC2 sec2 inactive | HEK293 Tl flux inactive | KCC2 ouabain inactive | HEK counter2 inactive
CCOC(=O)Cn1c(=O)c2c(nc(N3CCOCC3)n2C)n(C)c1=O	none
CCOC(=O)c1c(C)c(C(=O)NCc2ccccn2)c(C)n1CC	KCC2 mod 8.3 | KCC2 sec1 inactive | KCC2 bumet counter inactive | KCC2 sec2 inactive | HEK293 Tl flux inactive | KCC2 ouabain inactive | HEK counter2 inactive
CCOC(=O)c1c(NC(=S)Nc2ccccc2)sc2c1CC(C)(C)SC2	none (no result: Rad51 HR inh)
COCCNC(C)C(=O)C12CC3CC(CC(C3)C1)C2 (stereo not drawn)	KCC2 mod 9 | KCC2 sec1 inactive | KCC2 bumet counter inactive | KCC2 sec2 inactive | HEK293 Tl flux inactive | KCC2 ouabain inactive | HEK counter2 inactive
Cc1nnc(SCC(=O)c2cc(C)n(-c3ccc4c(c3)OCO4)c2C)s1	KCC2 mod -3.3 | KCC2 sec1 inconclusive | KCC2 bumet counter 0.0031 | KCC2 sec2 inactive | HEK293 Tl flux inconclusive | KCC2 ouabain inactive | HEK counter2 inactive
Cc1ccc(NC(=S)NC(=O)c2c(-c3ccccc3Cl)noc2C)cc1	KCC2 mod 5.4 (no result: Rad51 HR inh) | KCC2 sec1 inactive | KCC2 bumet counter 0.035 | KCC2 sec2 inactive | HEK293 Tl flux 0.015 | KCC2 ouabain 0.037 | HEK counter2 inconclusive
O=C(Nc1nnc(-c2cccs2)o1)c1cc(-c2ccccc2)nc2ccccc12	KCC2 mod 68 (no result: Rad51 HR inh) | KCC2 sec1 0.016 | KCC2 bumet counter 0.078 | KCC2 sec2 inactive | HEK293 Tl flux 0.043 | KCC2 ouabain 0.061 | HEK counter2 0.015
COc1cc2ccccc2cc1C(=O)NC(=S)Nc1cc(C(=O)O)ccc1C	KCC2 mod -7 (no result: CHT PAM, CHT inh) | KCC2 sec1 inactive | KCC2 bumet counter 0.0085 | KCC2 sec2 inactive | HEK293 Tl flux inactive | KCC2 ouabain 0.017 | HEK counter2 inactive
Cc1cccnc1NC(=S)NC(=O)c1oc2ccccc2c1C	none (no result: KCC2 mod, Rad51 HR inh)
Cc1[nH]n(C(N)=S)c(=O)c1N=Nc1ccc2ccccc2c1	KCC2 mod 32 (no result: CHT PAM, CHT inh) | KCC2 sec1 inactive | KCC2 bumet counter 0.088 | KCC2 sec2 inconclusive | HEK293 Tl flux 0.027 | KCC2 ouabain 0.036 | HEK counter2 0.019
O=C(Nc1ccc(S(=O)(=O)NCC2CCCO2)cc1)c1ccccc1 (stereo not drawn)	none (no result: Rad51 HR inh)
Cn1cccc1/C=N/NC(=O)c1sc2ccccc2c1Cl	none (no result: Rad51 HR inh)
O=C(NCc1csc(-c2ccccc2)n1)c1ccco1	none
Cc1cc(C)nc(NC(=O)Cc2ccc(Br)cc2)n1	none
CSc1nnc(NC(=O)c2cc3ccccc3oc2=O)s1	none
Cc1ccc(CS(=O)(=O)CCC(=O)NCc2ccccc2Cl)cc1	none (no result: KCC2 mod, Rad51 HR inh)
Cc1[nH]n2c(=O)c3c(nc2c1-c1ccccc1)CCC3	none
O=C/C=C/c1coc2ccc3ccccc3c2c1=O	none (no result: Rad51 HR inh)
CC(=O)N1CCCc2cc(S(=O)(=O)CCC(=O)N3CCN(c4cccc(C)c4)C(C)C3)ccc21 (stereo not drawn)	KCC2 mod -3.6 (no result: Rad51 HR inh) | KCC2 sec1 inactive | KCC2 bumet counter inactive | KCC2 sec2 inactive | HEK293 Tl flux inactive | KCC2 ouabain inactive | HEK counter2 inactive
O=C(NCC(c1cccs1)N1CCOCC1)c1ccccc1NS(=O)(=O)c1ccc(Cl)c([N+](=O)[O-])c1 (stereo not drawn)	KCC2 mod -3.6 | KCC2 sec1 inactive | KCC2 bumet counter inactive | KCC2 sec2 0.026 | HEK293 Tl flux 0.0061 | KCC2 ouabain 0.016 | HEK counter2 inconclusive
CC1CC(C)CN(S(=O)(=O)c2ccc3c(c2)C(C)(C)C(=O)N3C)C1 (stereo not drawn)	none (no result: KCC2 mod, Rad51 HR inh)
Nc1ncnc2c1ncn2[C@@H]1O[C@H](CO)[C@@H](O)[C@@H]1O	none (no result: KCC2 mod)
COCCNC(=S)N1CCN(c2nc(-c3ccc(F)cc3)cs2)CC1	none (no result: KCC2 mod, Rad51 HR inh)
COC(=O)c1sccc1NC(=O)CSc1ccccc1NS(=O)(=O)c1ccc(Br)cc1	KCC2 mod 3.5 | KCC2 sec1 inactive | KCC2 bumet counter 0.013 | KCC2 sec2 inactive | HEK293 Tl flux 0.016 | KCC2 ouabain inactive | HEK counter2 0.013
Cc1cccc(CC(=O)N2CCOCC2)c1	none (no result: KCC2 mod, Rad51 HR inh)
Cc1nc(Nc2ccc(Cl)cc2Cl)sc1C(=O)Nc1ccccc1	KCC2 mod 3.7 | KCC2 sec1 inactive | KCC2 bumet counter inactive | KCC2 sec2 inactive | HEK293 Tl flux inactive | KCC2 ouabain inactive | HEK counter2 inactive
CCOC(=O)N1CCN(C(=O)CSCc2ccc(Br)cc2)CC1	none
CCN=c1scc(-c2cccs2)n1/N=C/c1cc(OC)ccc1O	none
O=C(CN1C(=O)CSc2ccccc21)N1CCc2ccccc21	KCC2 mod -4.9 (no result: Rad51 HR inh) | KCC2 sec1 inactive | KCC2 bumet counter inactive | KCC2 sec2 inactive | HEK293 Tl flux inactive | KCC2 ouabain 0.014 | HEK counter2 inactive
O=C(NCCN1C(=O)C2C3C=CC(C3)C2C1=O)Nc1ccccc1O (stereo not drawn)	none | KCC2 sec1 inactive | KCC2 bumet counter inconclusive | KCC2 sec2 inactive | HEK293 Tl flux inactive | KCC2 ouabain inactive | HEK counter2 inactive
CCCN1C(=O)c2ccccc2NC1c1ccc(Cl)cc1 (stereo not drawn)	none (no result: KCC2 mod, Rad51 HR inh)
CCNC(=S)N/N=C(\C)c1ccc2ccccc2c1	KCC2 mod 19.6 | KCC2 sec1 inactive | KCC2 bumet counter 0.0335 | KCC2 sec2 inactive | HEK293 Tl flux inconclusive | KCC2 ouabain 0.0314 | HEK counter2 inactive
COCCNC(=S)N/N=C(\C)c1cc2ccccc2o1	KCC2 mod 19 | KCC2 sec1 inactive | KCC2 bumet counter 0.0245 | KCC2 sec2 inconclusive | HEK293 Tl flux 0.0224 | KCC2 ouabain 0.0286 | HEK counter2 0.0183
COc1cccc(COC(=O)c2c(C)nn(-c3ccccc3)c2Cl)c1OC	none (no result: KCC2 mod, Rad51 HR inh)
COCCNC(=S)N/N=C(\C)c1ccc2cc(OC)ccc2c1	KCC2 mod 10.5 | KCC2 sec1 inactive | KCC2 bumet counter 0.0353 | KCC2 sec2 inactive | HEK293 Tl flux 0.0143 | KCC2 ouabain 0.0323 | HEK counter2 inactive
O=C(Nc1nc(-c2nc3ccccc3s2)cs1)C1COc2ccccc2O1 (stereo not drawn)	KCC2 mod 2.5 | KCC2 sec1 inactive | KCC2 bumet counter 0.0083 | KCC2 sec2 inactive | HEK293 Tl flux inconclusive | KCC2 ouabain inactive | HEK counter2 0.011
